The values below come from ChEMBL document CHEMBL4411331, “6-Amino-3-methylpyrimidinones as Potent, Selective, and Orally Efficacious SHP2 Inhibitors” (J Med Chem, 2019).

The term Papp A→B denotes how fast a substance crosses the layer from the apical side. The half-life is the time in which the quantity being followed falls by half. Low readings indicate fast loss, high ones slow loss. In general, bioavailability refers to dose-corrected exposure relative to a reference, in per cent. In general, solubility refers to the dissolved amount per volume that the medium holds. Lower therefore signals a poorly soluble substance. The term clearance denotes the rate of elimination divided by the concentration. Higher therefore signals efficient removal.

Data set [1] in a line: Apparent permeability across apical to basolateral side in human Caco2 cells. Type of data set: ADME, cell-based. The following applies: Caco-2. On the technique in general: Caco-2 monolayers are a common model of the intestinal barrier.
A short description of data set [2]: Intrinsic clearance in rat liver microsomes. Type of data set: ADME, Microsome. The following applies: read-out: CLH. (In general: Microsomes from liver hold many membrane-bound enzymes, among them those of drug oxidation.)
Data set [3] can be described thus: Half life in rat liver microsomes. The data set is classed as ADME, Microsome.
Data set [4] in a line: Dose normalized AUC in rat at 1 mg/kg, po. Type of data set: ADME, organism-based. The settings on record: in vivo.
Data set [5] can be described thus: Oral bioavailability in rat at 1 mg/kg. The settings on record: in vivo. Type of data set: ADME, organism-based.
Data set [6] is described as follows: Intrinsic clearance in mouse liver microsomes. Type of data set: ADME, Microsome. The settings on record: read-out: CLH.
The nature of data set [7]: Half life in mouse liver microsomes. Type of data set: ADME, Microsome.
Data set [8] is described as follows: Aqueous solubility of the compound in 6.8 pH buffer. The following applies: pH 6.8 buffer. Type of data set: physicochemical.
A short description of data set [9]: Drug uptake in human Detroit 562 cells xenografted NU/NU mouse at 20 to 80 mg/kg, po BID. The following applies: in vivo. The data set is classed as ADME, organism-based. An outline of the steps:
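Detroit-562 xenografts (5 x 10^5 cells subcutaneously in 50% matrigel/HBSS) were grown in female athymic NU/NU mice. At about 300 mm3 the mice were dosed by oral gavage, with 0.5% methylcellulose/0.1% Tween 80 as the vehicle control. Mice were euthanized at set times, and plasma and tumor fragments were collected for compound concentration.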
On the technique in general: Xenograft models place foreign cells or tissue in a host animal.

Data set [10] is described as follows: Clearance in rat. Type of data set: ADME. The settings on record: in vivo.
The nature of data set [11]: Half life in rat. The data set is classed as ADME. The settings on record: in vivo.
The nature of data set [12]: Permeability in human Caco2 cells. The settings on record: Caco-2, read-out: permeability. The data set is classed as ADME, cell-based.
The nature of data set [13]: Oral bioavailability in rat at 6 mg/kg. Type of data set: ADME, organism-based. The following applies: in vivo.
Data set [14] can be described thus: Dose normalized AUC in rat at 6 mg/kg, po. The data set is classed as ADME, organism-based. The following applies: in vivo.

Values after ≈ are worked out from the molar mass of the structure shown.

With `C[C@@H]1OCC2(CCN(c3nc(N)c(Sc4cccnc4C(F)(F)F)c(=O)n3C)CC2)[C@@H]1N`, the Papp A→B in [1] was determined as 1.02 ×10⁻⁶ cm/s. Moreover, the microsomal CLint in data set [2] and in [6] was 7.9 to 11.1 µL/min/mg throughout. Further, the half-life in data set [3] is over 2 h; in [7], over 2 h; in data set [11] it was 10.9 h. The molecule also gave an AUC/dose in [4] of 0.45 µM·h. The molecule also displayed a bioavailability in data set [5] of 29%. For the same molecule, the concentration in solution in [8] (solubility) came to 980 µM (≈ 461 µg/mL). Moreover, the Drug uptake entry in [9] is “Dose-dependent effect”. The clearance in [10] was determined as 21 mL/min/kg.

`Cn1c(N2CCC(C)(CN)CC2)nc(N)c(Sc2cccc(Cl)c2Cl)c1=O`: the Papp in [12] stood at 2.5 ×10⁻⁶ cm/s. This molecule also showed a solubility in data set [8] of 250 µM (≈ 107 µg/mL).

Regarding `C[C@@H]1OCC2(CCN(c3nc(N)c(Sc4cccc(Cl)c4Cl)c(=O)n3C)CC2)[C@@H]1N`, the Papp A→B in data set [1] was determined as 6.8 ×10⁻⁶ cm/s. For the same molecule, the microsomal CLint in [2] turned out to be 39.3 µL/min/mg. Further, the half-life in data set [3] came to 0.617 h. In [4], this molecule displayed an AUC/dose of 0.95 µM·h. Moreover, in data set [5], the bioavailability was 38%.

Regarding `C[C@H]1C[C@@H](N)C2(CCN(c3nc(N)c(Sc4cccnc4C(F)(F)F)c(=O)n3C)CC2)C1`, the Papp A→B in data set [1] is under 0.5 ×10⁻⁶ cm/s. Further, in data set [2], the microsomal CLint was 3.4 µL/min/mg. In data set [3], the half-life is 6.6 h. Also, the bioavailability in [13] was found to be 1%. The same molecule came in with an AUC/dose in data set [14] of 0.03 µM·h.
